The list is not random: actives were taken first. Their share in the collection is about 2.1%.
GSTO1 inh = GSTO1 inhibition, counter-screen for RBBP9 inhibitors | P78417 | recombinant GSTO1, activity-based probe fluorescence polarization | inhibition, % at 5.96 µM | 300,000 tested, 1.1% active | AID 1974;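 active = inhibition above the campaign mean inhibition plus 3 SD, cut at about 35% in these data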;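 note: 0% = GSTO1-1 with DMSO and 100% = wells lacking GSTO1-1 enzyme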
Target sequence (P78417 whole entry, looked up): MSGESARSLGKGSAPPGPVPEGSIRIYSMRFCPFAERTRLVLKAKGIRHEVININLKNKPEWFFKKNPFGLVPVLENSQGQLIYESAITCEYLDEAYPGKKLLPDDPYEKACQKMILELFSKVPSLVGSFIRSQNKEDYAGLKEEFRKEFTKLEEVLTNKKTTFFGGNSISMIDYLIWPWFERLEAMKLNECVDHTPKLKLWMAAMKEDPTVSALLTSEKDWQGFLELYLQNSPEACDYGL
TDP2 inh = blocks human TDP2 phosphodiesterase activity | O95551 | recombinant TDP2, T5PNP hydrolysis, p-nitrophenol absorbance 415 nm | inhibition, % at 12.8 µM | 370,000 tested, 0.34% active | AID 720702;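 active = inhibition above the mean of all tested compounds plus 3 SD, set per campaign, cut at about 25% in these data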;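 note: 0% = DMSO with enzyme and 100% = buffer with substrate but no TDP2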
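Assay system: Recombinant human TDP2 | Quantity: 120 nM TDP2 per well | Incubation: 2 h at 37 °C | Signal: Epi absorbance | Evaluation: Percent inhibition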
PP5 inh = PP5 (human) phosphatase inhibition; P53041; purified PP5c, OMFP substrate fluorescence; inhibition, % at 6.7 µM; 320,000 tested, 0.18% active;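 active = inhibition above the campaign's mean inhibition across all tested compounds plus 3 SD, cut at about 9.5% in these data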;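 note: 0% = DMSO only and 100% = 100 µM cantharidin control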
Apaf1 inhib = human Apaf-1 inhibition; O14727; reconstituted apoptosome caspase-3 activity, DEVD-Rh110 fluorescence; inhibition, % at 20 µM; 330,000 tested, 0.71% active; AID 489030; active = inhibition of at least 40% at 20 µM;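 note: plate controls were DMSO wells for no effect and DEVD-CHO caspase inhibitor wells for full effect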
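Assay system – apoptosome proteins · Medium – Hepes buffer, pH 7.5 · Also added – cytochrome c with DEVD-Rh110 · Timing – 30 min compound preincubation, 50 min activation, room temperature · Detection – Rh110 fluorescence, excitation 480 nm, emission 540 nm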
PP1 inh = blocks human PP1-alpha phosphatase, a PP5 counter-screen; 320,000 tested, 0.9% active; purified PP1alpha, OMFP fluorescence; AID 2235; inhibition, % at 6.7 µM;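 active = inhibition above the mean inhibition of all tested compounds plus 3 SD, computed separately for each screening campaign, cut at about 15% in these data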
Target sequence (P62136 whole entry, looked up): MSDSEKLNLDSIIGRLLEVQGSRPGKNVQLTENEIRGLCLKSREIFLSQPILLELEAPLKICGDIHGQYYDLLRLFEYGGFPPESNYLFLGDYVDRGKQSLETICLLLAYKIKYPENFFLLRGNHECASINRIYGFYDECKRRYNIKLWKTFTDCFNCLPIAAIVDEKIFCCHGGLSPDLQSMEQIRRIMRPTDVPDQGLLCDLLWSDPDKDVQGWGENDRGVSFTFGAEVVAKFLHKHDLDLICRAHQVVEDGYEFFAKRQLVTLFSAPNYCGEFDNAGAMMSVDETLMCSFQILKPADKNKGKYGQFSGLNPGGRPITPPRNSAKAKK
Apaf-1 inh conf2 = confirmation of Apaf-1 inhibitors | 1,800 tested, 25% active | AID 504614 | inhibition, % at 20 µM | reconstituted apoptosome, caspase-3 DEVD-Rh110 fluorescence | shares compounds with Apaf1 inhib;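 active = mean inhibition of at least 40% at 20 µM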;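 note: plate controls were DMSO wells for no effect and DEVD-CHO caspase inhibitor control wells for full effect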
Rh110 quench = Rh110 signal interference in Apaf-1 inhibitor counter-screen | shares compounds with Apaf1 inhib | Rh110 fluorescence interference, quenched caspase reaction | AID 504615 | 1,800 tested, under 10 active | activation (fluorescence interference), % at 20 µM;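 active = signal rise of 40% or more at 20 µM, treated as a fluorescence artifact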
Fluor interf inh = Apaf-1 inhibitor counter-screen fluorescence artifact. shares compounds with Apaf1 inhib. fluorescence interference counterscreen, Apaf-1 assay format. IC50, µM. 460 tested, under 10 active. AID 588538; call rule not given here
An asterisk follows results filed as active; . = no result given.

SMILES	GSTO1 inh	TDP2 inh	PP5 inh	Apaf1 inhib	PP1 inh	Apaf-1 inh conf2	Rh110 quench	others
S=c1[nH]nc(-c2ccccn2)n1/N=C/c1ccc(Cl)c(Cl)c1	18	7	2	-12	2	.	.
COC(=O)[C@@]12C[C@@H](CC(=O)NCCc3ccccc3OC)C(=O)N(Cc3ccccc3)C1=CCC(C)(C)C2	.	-2	.	.	.	.	.
C#CCOCCOCCOCCNc1nc(N2CCOCC2)nc(N2CCN(C(=O)CCCCCCCCCCNC(=O)[C@H](CO)n3cc(CCCSC)nn3)CC2)n1	14	1	2	25	-1	.	.
N#Cc1c(N2CCCCC2)nc(N)c2c(N)nc3c(c12)CC(c1ccccc1)O3 (centres undefined)	9	5	8	42*	-1	12	3
CN1/C(=C/C=C/c2n(C)c3cc([N+](=O)[O-])c([N+](=O)[O-])cc3[n+]2C)C(C)(C)c2ccccc21	.	-6	.	.	.	.	.
O=C(O)C(c1ccccc1)N1C(=O)/C(=C/c2cccs2)SC1=S (centres undefined)	8	15	0	17	-1	.	.
CN1CCC(=C2c3ccccc3C(O)c3ccccc32)CC1 (centres undefined)	-4	-5	2	6	2	.	.
COc1ccc(C(CNC(=O)C2CC(=O)N(Cc3ccccc3)C2)N2CCCC2)cc1 (centres undefined)	.	-1	4	61*	0	37	1
Cc1cc(NC(=O)CCN2C(=O)c3ccccc3C2=O)no1	-1	-1	0	-6	-2	.	.
CN1C2=N[C@@H](c3ccc4c(c3)OCO4)CC(=O)N2/C(=C\c2ccccc2)[C@H]1c1ccccc1	.	3	.	.	.	.	.
C#CCNC(=O)C[C@@H]1C(=O)N(CC=C)C2=CCCCC[C@]21C(=O)OC	.	0	.	.	.	.	.
COC(=O)[C@]12C[C@H](CC(=O)N3CCC(c4ccccc4)CC3)C(=O)N(Cc3ccco3)C1=C[C@H](C(C)(C)C)O[C@@H]2C	.	-8	.	.	.	.	.
Oc1cc(NCCc2cccnc2)cc2cccnc12	.	15	.	56*	.	47*	5	Fluor interf inh=>100
O=c1c(Cl)c(Cl)cnn1Cc1ccc(F)cc1	9	10	2	-11	-3	.	.
CCOC(=O)c1c2ccc(OCC(=O)NN)cc2n2ccccc12	40*	4	0	42*	6	53*	0	Fluor interf inh=>100
COC(=O)c1c(NC(=O)c2ccc(OC(C)C)cc2)sc2c1CC(C)(C)NC2(C)C	-2	-8	3	53*	1	10	7
CC[C@H](C)Cc1cn([C@@H](CCCN=C(NC(=O)OC(C)(C)C)NC(=O)OC(C)(C)C)C(=O)NCCCCCCCCCCC(=O)N2CCN(C(=O)OC(C)(C)C)CC2)nn1	12	.	9	57*	9	19	13
O=C(NC1CCCC1)C1CCN(S(=O)(=O)c2ccc3[nH]c(=O)oc3c2)CC1	.	8	.	.	.	.	.
COc1ccc(C(=O)C2(C(=O)NCc3ccccc3)CC(c3ccccc3C(F)(F)F)=NO2)cc1 (centres undefined)	.	-8	.	.	.	.	.
CCCCCc1ccc(OCCC[n+]2ccccc2)c(CCCCC)c1	3	-13	1	66*	0	40*	14	Fluor interf inh=>100
CC(C)OP(=O)(OC(C)C)C(Nc1ccccn1)c1ccc(F)cc1 (centres undefined)	7	3	1	55*	6	12	1
Cc1cccnc1C(NC(=O)C1CCN(Cc2cn(C)c3ccccc23)CC1)c1ccc(Cl)cc1 (centres undefined)	.	11	.	.	.	.	.
O=C(CCc1ccccc1)N[C@H]1[C@H](OC(=O)c2cccnc2)CCC[C@@]12C(=O)N(Cc1ccccc1)c1ccccc12	.	-7	.	.	.	.	.
O=S1(=O)c2ccc(N3CC[C@@H](O)C3)cc2OCCCN1C1CC1	.	-3	.	.	.	.	.
CC[C@H](C)Cc1cn([C@@H](CCCCN)C(=O)NCCCCCCCCCCC(=O)N2CCNCC2)nn1	9	5	-1	46*	-1	11	16
SMILES	GSTO1 inh	TDP2 inh	PP5 inh	Apaf1 inhib	PP1 inh	Apaf-1 inh conf2	Rh110 quench	others
N#Cc1c(N)n(CCNC(=O)c2cccs2)c2nc3ccccc3nc12	9	-10	1	90*	-1	17	5
CCOc1cc(/C=C/C(=O)Nc2ccc(C(=O)NCCN(CC)CC)cc2)ccc1OCC(C)C	-17	-4	1	47*	0	40	21
CCN1CCN(c2ccc(NC(=O)c3cc4ccccc4cc3OC)cc2C)CC1	.	-16	2	51*	2	17	10
O=C(CC(=O)c1ccccc1)CC(O)(C=Cc1ccccc1)c1ccccc1 (centres undefined)	.	0	.	.	.	.	.
O=C(C[C@H]1C[C@H](C(=O)N2CCOCC2)[C@@]2(CCC3CCCC3)c3[nH]c4ccc(Cl)cc4c3CCN2C1=O)NCCCn1ccnc1	.	2	.	58*	.	24	17
N#Cc1ccsc1NC(=O)c1ccc(Cl)c([N+](=O)[O-])c1	12	2	0	48*	14	6	-3
COc1ccc(SC[C@H](C)CN2CC[C@H](NC(=O)OCc3ccccc3)CCC2=O)cc1	.	-5	.	70*	.	20	-1
Cc1ccc(NC(=O)CN(C)C(=O)c2ccc3[nH]c4c(c3c2)CC(C)CC4)cc1 (centres undefined)	.	-6	5	59*	0	45*	4	Fluor interf inh=>100
COc1ccc(NC(=S)Nc2cccc3cnccc23)cc1	-2	16	1	95*	1	17	-3
CC(=O)CC[C@@H]1CC[C@]2(CCCN(C(=O)c3ccno3)C2)O1	.	18	.	.	.	.	.
C[C@@H]1[C@H]2[C@@H]3CC[C@@H](C3)[C@H]2CN[C@H]1c1cn(Cc2ccccc2)c2ccccc12	.	-4	.	62*	.	15	13
O=c1[nH]c(C2CCCN(S(=O)(=O)c3ccccc3F)C2)nc2c1nnn2Cc1ccccc1Cl (centres undefined)	11	-7	2	41*	8	35	14
COc1ccc2ccccc2c1C(O)c1nccn1C (centres undefined)	36*	17	1	41*	-2	10	-2
COc1ccc(Br)cc1C1CC(=O)N2CN(C)CSC2=C1C#N (centres undefined)	0	-1	1	42*	0	29	18
CCN(c1ccccc1)S(=O)(=O)c1cccc(C(=O)NCCN2CCOCC2)c1	.	-11	0	44*	-1	6	8
Oc1ccc(/C=N/NC(=S)Nc2cccnc2)c(O)c1	9	-12	-4	2	-9	.	.
COc1ccc(OCc2cc(C(=O)NC3CCOCC3)no2)c2ccccc12	23	18	2	41*	1	37	-3
